Only some compounds are listed: those with a hit (about 3.5% of all), similar ones and a draw of the others.
MrgX1 ag: agonists of human MrgX1 receptor. MrgX1-HEK293 cells, Fluo-4 calcium fluorescence, agonist mode; active compounds read high. AID 588627. Q96LB2. 310,000 tested, 0.44% active. B-score at 10 µM;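 active = calcium response B-score plate-corrected fluorescence ratio at least 3 library SD, with starting fluorescence B-score inside 5 SD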
Target sequence (Q96LB2 whole entry, looked up): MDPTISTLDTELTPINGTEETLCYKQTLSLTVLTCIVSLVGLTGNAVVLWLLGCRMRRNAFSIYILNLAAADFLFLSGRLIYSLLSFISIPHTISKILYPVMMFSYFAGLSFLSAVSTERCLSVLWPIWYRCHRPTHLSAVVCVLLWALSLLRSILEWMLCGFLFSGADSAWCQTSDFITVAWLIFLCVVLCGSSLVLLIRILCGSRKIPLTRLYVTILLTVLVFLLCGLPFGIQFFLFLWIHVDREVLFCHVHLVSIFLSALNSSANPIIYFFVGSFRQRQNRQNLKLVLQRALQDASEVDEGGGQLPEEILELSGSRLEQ
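Test system: HEK293 cells stably expressing human MrgX1 receptor; amount: 15,000 cells per well; doses: compound delivered in addition one of three; times: overnight plating before 1 h dye loading; detection: Fluo-4 NW calcium-flux fluorescence, kinetic read; read-out basis: B-scored fluorescence response ratio; controls: positive and negative controls per plate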
RGS4 act: potentiators or activators of RGS4. HEK293 M3R/inducible RGS4, carbachol calcium flux Fluo4; active compounds read low. B-score at 10 µM. 310,000 tested, 0.92% active;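 active = B-score of the integrated calcium signal more than 4 SD below the library mean, with starting fluorescence not abnormally high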;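 note: negative B-score means reduced calcium response which marks RGS4 activation or potentiation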
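Material: Inducible-RGS4 HEK293 cells carrying M3 receptor; also added: carbachol at ECmax as muscarinic agonist stimulus; incubation: compound preincubation 20 min at room temperature before agonist; signal: Fluo4-AM (2 µM) calcium-flux fluorescence, kinetic read; measure: integrated calcium ratio converted to B score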
RGS4 inh: inhibitors of human RGS4; HEK293 M3R/RGS4 inducible, Fluo-4 calcium flux; active compounds read high; triggered by carbachol at its EC20; B-score at 10 µM; AID 463165; 310,000 tested, 0.45% active; P49798;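 active = B-score, a plate-corrected calcium signal, over three deviations above library mean, with baseline fluorescence within five deviations of library mean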;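 note: RGS4 expression induced by doxycycline in cells with stable M3 receptor; B-score is computed from the integrated fluorescence ratio over baseline after carbachol; higher B-score means a larger calcium signal and so more RGS4 inhibition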
Target sequence (P49798 whole entry, looked up): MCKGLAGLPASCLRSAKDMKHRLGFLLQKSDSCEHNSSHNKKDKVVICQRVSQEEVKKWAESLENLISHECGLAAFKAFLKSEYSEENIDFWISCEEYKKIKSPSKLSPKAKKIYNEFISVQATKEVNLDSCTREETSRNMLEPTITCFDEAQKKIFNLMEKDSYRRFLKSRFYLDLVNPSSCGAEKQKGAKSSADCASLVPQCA
MrgX1 antagonist: blocks BAM8-22 activation of human MrgX1 receptor | Q96LB2 | MRGX1-HEK293 calcium flux, Fluo-4, BAM8-22 antagonism; active compounds read low | B-score at 10 µM | 310,000 tested, 1.3% active | AID 588676;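 active = calcium-response B-score plate-corrected more than 3 library SD below zero, starting fluorescence within 5 deviations, no agonist response on first addition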;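 note: peak minus trough fluorescence over baseline after final BAM8-22 challenge near maximal dose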
MrgX1 allo act: allosterically activates human MrgX1 receptor signaling; 310,000 tested, 0.63% active; Q96LB2; B-score at 10 µM; MrgX1-HEK293, Fluo-4 calcium flux, FDSS; active compounds read high;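 active = plate-corrected calcium response at least 3 library SD above typical, normal starting fluorescence, not activating the receptor alone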;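 note: compound read alongside a low EC10 to EC30 dose of BAM8-22 agonist; peak minus trough fluorescence over baseline measured at the second addition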
MrgX1 allo conf: reconfirmed allosteric activator of human MrgX1 receptor. shares compounds with MrgX1 allo act. MrgX1-HEK293, Fluo-4 calcium fluorescence, FDSS. activation (ratio percentage), % at 10 µM. 1,200 tested, 13% active. AID 602413;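 active = ratio at least 3 SD above the weak peptide control, stable starting fluorescence, no direct agonism earlier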;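 note: compound followed by low BAM8-22 agonist challenge near EC20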
HEK293 Ca flux: counter-screen for MrgX1 antagonists: effect in parental HEK293 cells. Fluo-4 calcium fluorescence, FDSS. 4,000 tested, 2% active. fluorescence ratio F(max-min)/F0 at 10 µM. shares compounds with MrgX1 antagonist. AID 624111;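 active = duplicate-averaged calcium fluorescence ratio at least three times the standard deviation of buffer wells, a nonspecific response in parental cells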
HEK293 Ca counter: counter-screen for MrgX1 allosteric activators: effect in parental HEK293 cells; shares compounds with MrgX1 antagonist; parental HEK293 calcium flux, Fluo-4 fluorescence ratio; active compounds read high; fluorescence ratio F(max-min)/F0 at 10 µM; 4,000 tested, 0.4% active; AID 624114;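 active = calcium fluorescence ratio, averaged over duplicates, at least 3 SD of the buffer-well ratio, meaning a nonspecific response in receptor-free cells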;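 note: untransfected parental HEK293 lacking MrgX1 used as counterscreen for MrgX1 allosteric activators; fluorescence change taken during the second addition on a kinetic imager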
HEK293 Ca cntr2: activity in parental HEK293 cells lacking MrgX1 receptor | shares compounds with MrgX1 antagonist | Fluo-4 calcium fluorescence (FDSS); active compounds read high | fluorescence ratio F(max-min)/F0 at 10 µM | 4,000 tested, 8.7% active | AID 624115;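 active = calcium fluorescence ratio at least three times the spread of buffer wells, meaning a non-specific response in parental cells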
An asterisk follows results filed as active; i = inactive; . = not tested or not shown.

SMILES	MrgX1 ag	RGS4 act	RGS4 inh	MrgX1 antagonist	MrgX1 allo act	MrgX1 allo conf	HEK293 Ca flux	HEK293 Ca counter	HEK293 Ca cntr2
O=S(=O)(c1ccccc1)N1N=C(c2cccs2)CC1c1ccc(F)cc1 (stereo not given)	i	i	i	i	i	.	.	.	.
CC1(c2ccc([N+](=O)[O-])cc2)NC(=O)N(CC(=O)c2ccc3c(c2)OCO3)C1=O (stereo not given)	i	i	i	i	i	.	.	.	.
Nc1cc(Cl)ccc1Oc1ccccc1	i	i	i	i	20*	i	i	i	i
CN(C)c1ccc(Nc2ccc([N+](=O)[O-])cn2)cc1	i	i	i	i	i	.	.	.	.
CCOC(=O)CSc1nc2ccccc2c(=O)n1CC	i	i	i	i	i	.	.	.	.
CC(C)CN1CCC(=O)N([C@H](CO)Cc2ccccc2)CC1	i	i	i	i	i	.	.	.	.
CCN(CC)S(=O)(=O)c1cc(C(=O)Nc2ccc(Cl)cn2)ccc1C	i	i	i	i	20*	12%*	i	i	i
O=C(CS(=O)(=O)c1ccccc1)Nc1nc(-c2ccccc2)cs1	i	i	i	i	8.4*	i	i	i	i
Cc1cc(OCC(=O)Nc2ccccc2N2CCCC2)ccc1C(C)C	i	i	i	i	22*	13%*	i	i	i
COc1cccc(/C=N/Nc2nc3ccccc3n3cnnc23)c1	i	i	i	i	i	.	.	.	.
CCOC(=O)Oc1ccc2oc(C)c(C(=O)OCCOC)c2c1	i	i	i	i	i	.	.	.	.
Cc1ccccc1C(=O)Oc1cc(N)n(S(C)(=O)=O)n1	i	i	i	i	i	.	.	.	.
O=c1[nH]c(Nc2ccccc2)cc2ccccc12	i	i	i	i	19*	34%*	i	i	i
CC(C)CN(C(=O)C1CSC2(C)CCC(=O)N12)c1c(N)n(Cc2ccccc2)c(=O)[nH]c1=O (stereo not given)	i	i	i	i	i	.	.	.	.
O=C1C2CC=C(Cl)CC2C(=O)N1CCCCCCN1C(=O)C2CC=C(Cl)CC2C1=O (stereo not given)	i	i	i	i	6.5*	i	i	i	i
CC(C)N1C(=O)CCC1C(=O)N1CCN(c2ccc(F)cc2)CC1 (stereo not given)	i	i	i	i	i	.	.	.	.
Cc1ccc(C(=O)Nc2ncnc3sc4c(c23)CCCCC4)cc1	i	i	i	i	6.7*	8.1%*	i	i	i
C=CCc1c(Cl)nc(C)nc1NCc1ccccc1	i	i	i	i	i	.	.	.	.
CN(Cc1ccccc1)C(NC(=O)c1ccccc1)C(Cl)(Cl)Cl (stereo not given)	i	i	i	i	i	.	.	.	.
Cc1ccccc1CC1(CO)CCCN(C(=O)c2ccc(F)cc2)C1 (stereo not given)	i	i	i	i	10*	i	i	i	i
CC1=CC(C)C(/C=N/N=C(N)N)C(C)C1 (stereo not given)	i	i	i	i	24*	i	i	i	i
O=C(NCCc1ccccc1)C(=O)NCC1OCCN1S(=O)(=O)c1cc(F)ccc1F (stereo not given)	i	i	i	i	i	.	.	.	.
O=C(COc1ccc2c(c1)oc(=O)c1ccccc12)NC(Cc1ccc(Cl)cc1)C(=O)O (stereo not given)	i	i	i	i	i	.	.	.	.
COCc1c(C(=O)N/N=C/c2ccc(C)o2)nnn1-c1nonc1N	i	i	i	i	i	.	.	.	.
Cc1ccc(Cl)c(OC(=O)Cn2cnc3c2c(=O)n(C)c(=O)n3C)c1	i	i	i	i	i	.	.	.	.
SMILES	MrgX1 ag	RGS4 act	RGS4 inh	MrgX1 antagonist	MrgX1 allo act	MrgX1 allo conf	HEK293 Ca flux	HEK293 Ca counter	HEK293 Ca cntr2
Cc1ccc(Oc2ccc(Cl)cc2N)cc1	i	i	i	i	6.8*	i	i	i	i
CCCCCN1CC(=O)N2C(C)c3[nH]c4ccccc4c3C[C@H]2C1=O (stereo not given in full)	i	i	i	i	14*	i	i	i	i
CCC(C)n1c(NC(=O)c2ccccc2)c(C#N)c2nc3ccccc3nc21 (stereo not given)	i	i	i	i	7.9*	i	i	i	i
CCc1ccc(OCC(=O)NNC(=S)NC(=O)C2CC2)c(Br)c1	i	i	i	i	i	.	.	.	.
Cc1cc(O)c(/C=N/OCc2ccc(Cl)cc2Cl)c(=O)o1	i	i	i	i	i	.	.	.	.
Cc1ccc(NC2=NC(c3ccc(F)cc3)n3c(nc(C)cc3=O)N2)c(C)c1 (stereo not given)	i	i	i	i	i	.	.	.	.
Cc1cccc2cc(CN(C(=O)c3cnccn3)C3CCCCC3)c(Cl)nc12	i	i	i	i	20*	i	i	i	i
CS(=O)(=O)c1ccc2nc(NC(=O)c3ccco3)sc2c1	i	i	i	i	9*	i	i	i	i
CCOC(=O)c1sc(NS(=O)(=O)c2ccc(F)cc2)nc1C	i	i	i	i	12*	i	i	i	i
Cc1cnc(C(=O)NC2CC(C)(C)Cc3c2cnn3-c2cccc(F)c2)cn1 (stereo not given)	i	i	i	i	7.8*	i	i	i	i
CC(CCc1ccc(O)cc1)NC1c2ccccc2-c2ccccc21 (stereo not given)	i	i	i	i	7.1*	i	i	i	i
O=C(Nc1nnc(SCC(=O)N2CCCCC2)s1)c1ccc(F)cc1F	i	i	i	i	6.8*	i	i	i	i
CN(c1ccc(C(=O)Nc2ccc(Cl)cn2)cc1)S(=O)(=O)c1ccccc1	i	i	i	i	9.7*	i	i	i	i
Cc1cc(C)c(S(=O)(=O)N2CCOC2CNC(=O)C(=O)NCCN(C)C)c(C)c1 (stereo not given)	i	i	i	i	i	.	.	.	.
O=C(COC(=O)c1cccc(O)c1)Nc1ccc(OC(F)F)cc1	i	i	i	i	10*	i	i	i	i
O=C(O)C1Sc2[nH]c(=O)sc2C2c3cc(Br)ccc3OC(=O)C12 (stereo not given)	i	i	i	i	6.5*	i	i	i	i
